Measurements: ChEMBL document CHEMBL1125378, “alpha-Methyl polyamines: metabolically stable spermidine and spermine mimics capable of supporting growth in cells depleted of polyamines” (J Med Chem, 1992)

Tests used:
L1210 [1] = test: Compound level in 72 hr DFMO (5 mM)-treated L1210 cells after exposure to 10 uM spermidine; type: functional, cell-based; conditions: Mus musculus
How it was run: (§1)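 L1210 cells held in 5 mM DFMO for 72 h before polyamine addition and through a further 72 h, refed at 72 h; controls without DFMO cultured 72 h in total. Intracellular polyamines reported as nmol/mg protein (detection limit 0.2). Mean ± SD from at least four separate experiments.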

HT-29 [2] = test: Compound level in HT-29 cells after 96 h; type: functional, cell-based; conditions: Homo sapiens
How it was run: (§2)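 HT29 experiment B: 5 mM DFMO for 120 h before addition and throughout a further 96 h; refed at 96 h. Cells without DFMO cultured 96 h in total. Polyamines measured as nmol/mg protein (detection limit 0.2). SD from at least four separate experiments.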

SV3T3 [3] = test: Compound level in SV3T3 cells after 96 hr; type: functional, cell-based; conditions: Mus musculus
L1210 [4] = test: Compound level in L1210 cells after 72 h; type: functional, cell-based; conditions: Mus musculus; how it was run: as §1
HT-29 [5] = test: Compound level in HT-29 cells after 72 h; type: functional, cell-based; conditions: Homo sapiens
SV3T3 [6] = test: Compound level in DFMO-treated SV3T3 cells at 0 h; type: functional, cell-based; conditions: Mus musculus
How it was run: (§3)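 SV-3T3 fibroblasts (experiment A) held in 5 mM DFMO for 72 h before polyamine addition and throughout a further 72 h. Intracellular polyamines expressed as nmol/mg protein (detection limit 0.05). SD from at least four separate experiments, or duplicate where no SD is given.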

SV3T3 [7] = test: Compound level in 72 hr DFMO (5 mM)-treated SV3T3 cells after exposure to 10 uM spermidine; type: functional, cell-based; conditions: Mus musculus; how it was run: as §3
HT-29 [8] = test: Compound level in 72 hr DFMO (5 mM)-treated HT-29 cells after exposure to 10 uM spermidine; type: functional, cell-based; conditions: Homo sapiens
How it was run: (§4)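 HT29 cells pretreated with 5 mM DFMO for 120 h, then polyamine added and culture continued with DFMO for 72 h (experiment A); refed at 96 h. Cellular polyamine content given as nmol/mg protein (detection limit 0.2). SD from at least four separate experiments.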

HT-29 [9] = test: Compound level in 72 hr DFMO (5 mM)-treated HT-29 cells after exposure to 25 uM 1-methylspermine; type: functional, cell-based; conditions: Homo sapiens; how it was run: as §4
HT-29 [10] = test: Compound level in 72 hr DFMO (5 mM)-treated HT-29 cells after exposure to 10 uM 1-methylspermine; type: functional, cell-based; conditions: Homo sapiens; how it was run: as §4
SV3T3 [11] = test: Compound level in 96 hr DFMO (5 mM)-treated SV3T3 cells after exposure to 25 uM spermine; type: functional, cell-based; conditions: Mus musculus
Homo sapiens = species on record: Homo sapiens; test: Compound level in DFMO-treated HT-29 cells after 96 h; type: functional, cell-based; how it was run: as §2
SV3T3 [12] = test: Compound level in 96 hr DFMO (5 mM)-treated SV3T3 cells after exposure to 10 uM spermine; type: functional, cell-based; conditions: Mus musculus
HT-29 [13] = test: Compound level in 72 h DFMO (5 mM)-treated HT-29 cells after exposure to 25 uM spermidine; type: functional, cell-based; conditions: Homo sapiens
L1210 [14] = test: Compound level in 72 h DFMO (5 mM)-treated L1210 cells after exposure to 10 uM spermine; type: functional, cell-based; conditions: Mus musculus; how it was run: as §1
SV3T3 [15] = test: Compound level in 72 hr DFMO (5 mM)-treated SV3T3 cells after exposure to 10 uM spermine; type: functional, cell-based; conditions: Mus musculus; how it was run: as §3
HT-29 [16] = test: Compound level in 72 hr DFMO (5 mM)-treated HT-29 cells after exposure to 10 uM spermine; type: functional, cell-based; conditions: Homo sapiens; how it was run: as §4
L1210 [17] = test: Compound level in 72 hr DFMO (5 mM)-treated L1210 cells after exposure to 10 uM 1,12-dimethylspermine; type: functional, cell-based; conditions: Mus musculus; how it was run: as §1
HT-29 [18] = test: Compound level in 72 hr DFMO (5 mM)-treated HT-29 cells after exposure to 15 uM spermine; type: functional, cell-based; conditions: Homo sapiens; how it was run: as §4
L1210 [19] = test: Compound level in DFMO-treated L1210 cells at 0 h; type: functional, cell-based; conditions: Mus musculus; how it was run: as §1
HT-29 [20] = test: Compound level in 96 hr DFMO (5 mM)-treated HT-29 cells after exposure to 10 uM spermine; type: functional, cell-based; conditions: Homo sapiens
[21] = Retention time was determined; type: ADME
HT-29 [22] = test: Compound level in DFMO-treated HT-29 cells after 72 h; type: functional, cell-based; conditions: Homo sapiens; how it was run: as §4
SV3T3 [23] = test: Compound level in 96 hr DFMO (5 mM)-treated SV3T3 cells after exposure to 10 uM 1,12-dimethylspermine; type: functional, cell-based; conditions: Mus musculus
SV3T3 [24] = test: Compound level in 72 hr DFMO (5 mM)-treated SV3T3 cells after exposure to 1 uM 1-methylspermidine; type: functional, cell-based; conditions: Mus musculus; how it was run: as §3
HT-29 [25] = test: Compound level in 72 hr DFMO (5 mM)-treated HT-29 cells after exposure to 25 uM 1-methylspermidine; type: functional, cell-based; conditions: Homo sapiens; how it was run: as §4
SV3T3 [26] = test: Compound level in 72 hr DFMO (5 mM)-treated SV3T3 cells after exposure to 1 uM 1-methylspermine; type: functional, cell-based; conditions: Mus musculus; how it was run: as §3
SV3T3 [27] = test: Compound level in 72 hr DFMO (5 mM)-treated SV3T3 cells after exposure to 25 uM 1-methylspermine; type: functional, cell-based; conditions: Mus musculus; how it was run: as §3
L1210 [28] = test: Compound level in 72 hr DFMO (5 mM)-treated L1210 cells after exposure to 10 uM 1-methylspermidine; type: functional, cell-based; conditions: Mus musculus; how it was run: as §1
HT-29 [29] = test: Compound level in 72 hr DFMO (5 mM)-treated HT-29 cells after exposure to 10 uM 1-methylspermidine; type: functional, cell-based; conditions: Homo sapiens; how it was run: as §4
SV3T3 [30] = test: Compound level in 72 hr DFMO (5 mM)-treated SV3T3 cells after exposure to 10 uM 1-methylspermine; type: functional, cell-based; conditions: Mus musculus; how it was run: as §3
SV3T3 [31] = test: Compound level in 72 hr DFMO (5 mM)-treated SV3T3 cells after exposure to 25 uM 1-methylspermidine; type: functional, cell-based; conditions: Mus musculus; how it was run: as §3
SV3T3 [32] = test: Compound level in 72 h DFMO (5 mM)-treated SV3T3 cells after exposure to 10 uM 1-methylspermidine; type: functional, cell-based; conditions: Mus musculus; how it was run: as §3

Structure (SMILES): NCCCCN
- Level (nM (mg of protein)-1) (L1210 [1]): 0.8
- Level (nM (mg of protein)-1) (HT-29 [2]): 5.9
- Level (nM (mg of protein)-1) (SV3T3 [3]): 0.9
- Level (nM (mg of protein)-1) (L1210 [4]): 5.8
- Level (nM (mg of protein)-1) (HT-29 [5]): 4.4
- Level (nM (mg of protein)-1) (SV3T3 [6]): 0.5

Structure (SMILES): NCCCCNCCCN [SPERMIDINE]
- Level (nM (mg of protein)-1) (SV3T3 [7]): 8.7
- Level (nM (mg of protein)-1) (HT-29 [8]): 23.6
- Level (nM (mg of protein)-1) (HT-29 [9]): 0.3
- Level (nM (mg of protein)-1) (HT-29 [10]): 0.4
- Level (nM (mg of protein)-1) (L1210 [1]): 38
- Level (nM (mg of protein)-1) (SV3T3 [11]): 3.1
- Level (nM (mg of protein)-1) (Homo sapiens): 0.4
- Level (nM (mg of protein)-1) (SV3T3 [12]): 11.5
- Level (nM (mg of protein)-1) (HT-29 [2]): 13.4
- Level (nM (mg of protein)-1) (SV3T3 [3]): 26.4
- Level (nM (mg of protein)-1) (HT-29 [13]): 25.1
- Level (nM (mg of protein)-1) (L1210 [14]): 6.4
- Level (nM (mg of protein)-1) (SV3T3 [15]): 2.6
- Level (nM (mg of protein)-1) (HT-29 [16]): 7.9
- Level (nM (mg of protein)-1) (L1210 [4]): 41
- Level (nM (mg of protein)-1) (L1210 [17]): 0.2
- Level (nM (mg of protein)-1) (HT-29 [18]): 4.8
- Level (nM (mg of protein)-1) (L1210 [19]): 1
- Level (nM (mg of protein)-1) (HT-29 [5]): 9.8
- Level (nM (mg of protein)-1) (HT-29 [20]): 4.4
- tR [21]: 33.9 min
- Level (nM (mg of protein)-1) (SV3T3 [6]): 0.3
- Level (nM (mg of protein)-1) (HT-29 [22]): 0.7

Structure (SMILES): CC(N)CCNCCCCN (stereo unspecified)
- Level (nM (mg of protein)-1) (SV3T3 [23]): 1.2
- Level (nM (mg of protein)-1) (SV3T3 [24]): 11.8
- Level (nM (mg of protein)-1) (HT-29 [10]): 0.2
- Level (nM (mg of protein)-1) (HT-29 [25]): 16.8
- Level (nM (mg of protein)-1) (SV3T3 [26]): 0.6
- Level (nM (mg of protein)-1) (SV3T3 [27]): 0.4
- Level (nM (mg of protein)-1) (L1210 [28]): 67.2
- Level (nM (mg of protein)-1) (HT-29 [29]): 13.3
- Level (nM (mg of protein)-1) (SV3T3 [30]): 2.7
- Level (nM (mg of protein)-1) (SV3T3 [31]): 31.2
- Level (nM (mg of protein)-1) (SV3T3 [32]): 26.8
- tR [21]: 34.5 min
